Source: ChEMBL document CHEMBL1132919, “Structure-activity studies for a novel series of tricyclic substituted hexahydrobenz[e]isoindole alpha(1A) adrenoceptor antagonists as potential agents for the symptomatic treatment of benign prostatic hyperplasia (BPH)” (J Med Chem, 2000)

Experiments:
[1] = target: T1, Alpha-1B adrenergic receptor (Mesocricetus auratus, UniProt P18841); assay: In vitro binding affinity using [3H]prazosin as radioligand against adrenoceptor alpha 1b expressed in LTK cell; assay type: cell-based
T1 sequence (P18841 whole entry): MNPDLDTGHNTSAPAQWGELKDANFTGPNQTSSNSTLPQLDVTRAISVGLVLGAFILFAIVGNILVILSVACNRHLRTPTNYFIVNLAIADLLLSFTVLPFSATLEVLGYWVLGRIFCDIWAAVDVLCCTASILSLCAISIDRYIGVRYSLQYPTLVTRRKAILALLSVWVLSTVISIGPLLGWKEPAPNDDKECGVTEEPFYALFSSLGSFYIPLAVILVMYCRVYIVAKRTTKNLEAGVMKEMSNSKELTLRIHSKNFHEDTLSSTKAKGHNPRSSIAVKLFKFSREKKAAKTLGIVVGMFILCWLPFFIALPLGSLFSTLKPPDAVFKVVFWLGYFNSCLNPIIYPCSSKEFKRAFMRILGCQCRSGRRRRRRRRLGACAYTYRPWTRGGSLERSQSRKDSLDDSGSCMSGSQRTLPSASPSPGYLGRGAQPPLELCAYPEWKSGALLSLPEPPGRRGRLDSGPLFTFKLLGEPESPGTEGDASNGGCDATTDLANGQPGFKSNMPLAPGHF
Method in brief: (§1)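 Membranes from mouse LTK- fibroblasts stably expressing cloned hamster α1B or rat α1D, grown in roller bottles, frozen in liquid N2 and stored at -70 °C. Incubated with [3H]-prazosin ~200 pM, ~0.1 mg protein per tube, in 50 mM Tris-HCl pH 7.4 for 60 min at 25 °C; nonspecific binding defined by 10^-5 M phentolamine (final).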

[2] = target: T2, Alpha-1D adrenergic receptor (Rattus norvegicus, UniProt P23944); assay: In vitro binding affinity using [3H]prazosin as radioligand against adrenoceptor alpha 1d expressed in LTK cell; assay type: cell-based; method in brief: as §1
T2 sequence (P23944 whole entry): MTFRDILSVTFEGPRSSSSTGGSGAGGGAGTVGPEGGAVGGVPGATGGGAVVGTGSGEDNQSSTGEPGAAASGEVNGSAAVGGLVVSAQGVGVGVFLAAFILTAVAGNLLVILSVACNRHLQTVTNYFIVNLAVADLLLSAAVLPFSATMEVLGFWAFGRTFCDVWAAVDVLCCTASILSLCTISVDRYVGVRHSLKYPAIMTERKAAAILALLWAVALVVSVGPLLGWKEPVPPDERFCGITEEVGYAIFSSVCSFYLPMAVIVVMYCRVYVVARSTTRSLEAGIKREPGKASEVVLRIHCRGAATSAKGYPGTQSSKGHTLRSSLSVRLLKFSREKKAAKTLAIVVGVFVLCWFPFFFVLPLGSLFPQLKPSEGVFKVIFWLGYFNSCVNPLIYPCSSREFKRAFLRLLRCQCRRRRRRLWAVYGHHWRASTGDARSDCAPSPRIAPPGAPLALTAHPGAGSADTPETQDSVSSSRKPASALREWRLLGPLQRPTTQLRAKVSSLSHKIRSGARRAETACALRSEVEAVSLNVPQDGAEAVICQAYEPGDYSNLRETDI

[3] = target: T3, Alpha-1A adrenergic receptor (Rattus norvegicus, UniProt P43140); assay: In vitro binding affinity using [3H]prazosin as radioligand against adrenoceptor alpha 1A
T3 sequence (P43140 whole entry): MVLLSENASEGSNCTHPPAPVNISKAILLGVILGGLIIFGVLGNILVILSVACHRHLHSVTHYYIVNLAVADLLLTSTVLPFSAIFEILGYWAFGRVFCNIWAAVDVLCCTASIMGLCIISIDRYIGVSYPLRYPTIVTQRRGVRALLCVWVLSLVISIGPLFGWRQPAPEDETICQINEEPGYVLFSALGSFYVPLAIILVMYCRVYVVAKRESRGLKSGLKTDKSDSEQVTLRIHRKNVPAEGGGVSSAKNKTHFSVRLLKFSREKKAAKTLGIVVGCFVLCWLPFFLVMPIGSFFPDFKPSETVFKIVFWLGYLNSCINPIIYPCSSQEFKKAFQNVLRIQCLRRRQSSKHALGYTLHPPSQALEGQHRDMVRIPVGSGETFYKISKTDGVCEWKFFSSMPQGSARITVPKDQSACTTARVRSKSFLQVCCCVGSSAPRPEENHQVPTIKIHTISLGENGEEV
Method in brief: (§2)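 Binding to pharmacologically defined α1A site in rat submaxillary gland membranes; [3H]-prazosin ~200 pM, nonspecific binding with 10^-5 M phentolamine (final); ~0.1 mg protein per tube in 50 mM Tris-HCl pH 7.4, 60 min at 25 °C.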

[4] = species on record: Canis familiaris; assay: (§3) Intraurethral pressure (IUP) in Beagle dogs values are expressed as pseudo pA2 values.; assay type: functional, Canis lupus familiaris, Urethra
[5] = species on record: Rattus norvegicus; assay: Pseudo ED50 in Spontaneously Hypertensive Rat (SHR) model. Number determinations => 3.; assay type: functional
Method in brief: (§4)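 Male SHR (300-325 g), briefly anesthetized with Penthrane, catheterized in femoral artery (MAP) and vein (dosing). After 2.5 h recovery and a 30 min predose control period, one iv antagonist dose per rat in an ascending paradigm; MAP and HR recorded over 60 min. Trapezoidal AUC of percent change in MAP (T60 AUC); ED50 is the dose lowering MAP by 50% of normotensive.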

[6] = species on record: Rattus norvegicus; assay: Antagonist dissociation constant in rat spleen, number of determinations => 3.; details: read-out: pA2 (converted)
[7] = species on record: Rattus norvegicus; assay: Determination Pseudo pED50 in Spontaneously Hypertensive Rat (SHR) model; assay type: functional; method in brief: as §4
[8] = species on record: Rattus norvegicus; assay: Antagonist dissociation constant in rat vas deferens; details: read-out: pA2 (converted)
[9] = species on record: Rattus norvegicus; assay: Antagonist dissociation constant in rat spleen; details: read-out: pA2 (converted)
[10] = species on record: Canis familiaris; assay: as §3; details: Canis lupus familiaris, Urethra, read-out: pA2 (converted)
[11] = species on record: Rattus norvegicus; assay: Pseudo ED50 in Spontaneously Hypertensive Rat (SHR) model; assay type: functional; method in brief: as §4
[12] = target: T1, Alpha-1B adrenergic receptor; assay: In vitro binding affinity using [3H]prazosin as radioligand against alpha-1B adrenergic receptor expressed in LTK cell; assay type: cell-based; method in brief: as §1
[13] = species on record: Canis familiaris; assay: Antagonist dissociation constant in dog prostate; details: Canis lupus familiaris, Prostate gland, read-out: pA2 (converted)
[14] = target: T2, Alpha-1D adrenergic receptor; assay: In vitro binding affinity using [3H]prazosin as radioligand against alpha-1D adrenergic receptor expressed in LTK cell; assay type: cell-based; method in brief: as §1
[15] = species on record: Rattus norvegicus; assay: Antagonist dissociation constant in rat vas deferens, number of determinations => 3.; details: read-out: pA2 (converted)
[16] = species on record: Canis familiaris; assay: Antagonist dissociation constant in dog prostate, number of determinations => 3.; details: Canis lupus familiaris, Prostate gland; read-out: pA2 (converted)
[17] = target: T3, Alpha-1A adrenergic receptor; assay: In vitro binding affinity using [3H]prazosin as radioligand against alpha-1A adrenergic receptor; method in brief: as §2
[18] = species on record: Cricetulus griseus; assay: Ratio between Ki(alpha-1b)/Ki(alpha1A)
[19] = species on record: Rattus norvegicus; assay: Determination of Pseudo pED50 in Spontaneously Hypertensive Rat (SHR) model. Number determinations => 3.; assay type: functional; method in brief: as §4

`COc1cccc2c1CC[C@H]1CN(CCn3c(=O)[nH]c4c(sc5ccc(Cl)nc54)c3=O)C[C@@H]21` showed a Ki [1] of 4.15 nM, a Ki [2] of 0.61 nM and a Ki [3] of 0.38 nM.

`COc1cc2nc(N3CCN(C(=O)C4CCCO4)CC3)nc(N)c2cc1OC` (stereo unspecified) [TERAZOSIN] was tested, and the IUP [4] was 7.02, the SHR [5] was 6.64 and the Kb [6] was 2.51 nM.

In the case of `COc1cc2nc(N3CCN(C(=O)C4COc5ccccc5O4)CC3)nc(N)c2cc1OC` (stereo unspecified) [DOXAZOSIN], the pED50 [7] is reported as 6.5, the Kb [8] is reported as 2.04 nM and the Kb [9] is reported as 0.309 nM. It also gave a Kb [10] of 75.9 nM.

`COc1cccc2c1CC[C@H]1CN(CCn3c(=O)[nH]c4c(sc5cccnc54)c3=O)C[C@@H]21` showed a Kb [8] of 1.17 nM, a pED50 [11] of 5.33 and a Kb [9] of 12.9 nM. The Kb [10] was 6.76 nM, the Ki [12] was 3.39 nM and the Kb [13] was 0.776 nM. For the same molecule, the Ki [14] was 0.51 nM.

With `COc1cccc2c1CC[C@H]1CN(CCn3c(=O)[nH]c4c(sc5ncc(Cl)nc54)c3=O)C[C@@H]21` the Kb [15] was 1.1 nM, the Ki [1] was 35.1 nM and the Kb [16] was 0.447 nM. It also gave a Ki [2] of 3.83 nM, an IUP [4] of 8.28 and an SHR [5] of 4.77. It also gave a Kb [6] of 44.7 nM and a Ki [3] of 0.69 nM.

In the case of `CCOc1ccccc1OCCN[C@H](C)Cc1ccc(OC)c(S(N)(=O)=O)c1` [TAMSULOSIN], the Kb [15] is reported as 0.339 nM, the Ki [1] is reported as 0.2 nM and the IUP [4] is reported as 8.87. The SHR [5] was 7.33 and the Kb [6] was 0.204 nM.

In the case of `COc1cccc2c1CC[C@H]1CN(CCn3c(=O)[nH]c4c(sc5ncccc54)c3=O)C[C@@H]21`, the Ki [17] is reported as 0.59 nM, the Kb [8] is reported as 2.24 nM and the Selectivity ratio [18] is reported as 10.4. It also gave a Kb [9] of 16.2 nM, a pED50 [19] of 5.35 and a Kb [10] of 5.62 nM. The Ki [12] was 6.12 nM, the Kb [13] was 1.66 nM and the Ki [14] was 0.69 nM.

For `COc1cccc2c1CC[C@H]1CN(CCn3c(=O)[nH]c4c(sc5cc(C(F)(F)F)ccc54)c3=O)C[C@@H]21`, the Ki [17] was 9.27 nM, the Selectivity ratio [18] was 2.56 and the Ki [12] was 23.8 nM. The Ki [14] was 6.84 nM.

In the case of `COc1cccc2c1CCC1CN(CCn3c(=O)[nH]c4c(oc5ccccc54)c3=O)CC21` (cis isomer), the Ki [17] is reported as 2.17 nM, the Selectivity ratio [18] is reported as 2.48 and the Ki [12] is reported as 5.39 nM. It also gave a Ki [14] of 0.68 nM.

Molecule `COc1cc2nc(N(C)CCCNC(=O)C3CCCO3)nc(N)c2cc1OC` (stereo unspecified) [ALFUZOSIN] has a Kb [15] of 24.5 nM, an IUP [4] of 6.87 and an SHR [5] of 6.58. For the same molecule, the Kb [6] was 4.9 nM.
